Laboratory results: ChEMBL document CHEMBL1949660 (Bioorg Med Chem Lett, 2012)

Key:
Histamine H3 receptor [1] = target: Histamine H3 receptor (Rattus norvegicus, UniProt Q9QYN8); assay: Displacement of [3H]NAMH from rat histamine H3 receptor expressed in CHO cells; assay type: cell-based
Outline: (§1)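 Radioligand displacement of [³H]NAMH from membranes isolated from CHO cells transfected with cloned human H₃ or rat H₃ receptors.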

Histamine H3 receptor [2] = target: Histamine H3 receptor (Homo sapiens, UniProt Q9Y5N1); assay: Displacement of [3H]NAMH from human histamine H3 receptor expressed in CHO cells; assay type: cell-based; outline: as §1
Histamine H3 receptor (Homo sapiens, UniProt Q9Y5N1), sequence (Q9Y5N1 whole entry): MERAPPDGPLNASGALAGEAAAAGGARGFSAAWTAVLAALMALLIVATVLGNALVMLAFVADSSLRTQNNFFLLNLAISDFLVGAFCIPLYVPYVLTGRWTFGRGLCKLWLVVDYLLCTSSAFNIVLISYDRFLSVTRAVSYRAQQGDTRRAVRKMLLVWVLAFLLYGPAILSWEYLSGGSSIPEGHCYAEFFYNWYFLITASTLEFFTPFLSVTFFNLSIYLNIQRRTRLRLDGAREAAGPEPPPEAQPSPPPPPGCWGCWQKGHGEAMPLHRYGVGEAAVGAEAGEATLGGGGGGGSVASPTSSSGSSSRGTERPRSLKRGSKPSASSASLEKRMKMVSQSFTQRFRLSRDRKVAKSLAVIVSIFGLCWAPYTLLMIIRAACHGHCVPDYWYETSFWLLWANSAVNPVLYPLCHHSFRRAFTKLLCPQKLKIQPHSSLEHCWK

[3] = Ratio drug uptake in brain to plasma of rat at 10 mg/kg, ip measured after 6 hrs; assay type: ADME, organism-based; set-up: dose 10 mg/kg, route intraperitoneal; details: read-out: BPR
[4] = Volume of distribution in rat at 1 mg/kg, iv; assay type: ADME, organism-based; set-up: dose 1 mg/kg, route intravenous; details: in vivo
Outline: (§2)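 Rat PK: iv dose with vehicle 3% DMSO, 30% solutol, 67% phosphate buffered saline. Oral 5 mg/kg dose with vehicle 50% Tween 80, 40% propylene carbonate, 10% propylene glycol.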

[5] = Cmax in rat at 5 mg/kg, po; assay type: ADME, organism-based; set-up: dose 5 mg/kg, route oral; details: in vivo
[6] = Half life in rat at 1 mg/kg, iv; assay type: ADME, organism-based; set-up: dose 1 mg/kg, route intravenous; details: in vivo; outline: as §2
[7] = Oral bioavailability in rat at 5 mg/kg; assay type: ADME, organism-based; details: in vivo; outline: as §2
[8] = target: Sodium-dependent dopamine transporter (Homo sapiens) (UniProt Q01959); assay: Inhibition of DAT at 10 uM
Sodium-dependent dopamine transporter (Homo sapiens), sequence (Q01959 whole entry): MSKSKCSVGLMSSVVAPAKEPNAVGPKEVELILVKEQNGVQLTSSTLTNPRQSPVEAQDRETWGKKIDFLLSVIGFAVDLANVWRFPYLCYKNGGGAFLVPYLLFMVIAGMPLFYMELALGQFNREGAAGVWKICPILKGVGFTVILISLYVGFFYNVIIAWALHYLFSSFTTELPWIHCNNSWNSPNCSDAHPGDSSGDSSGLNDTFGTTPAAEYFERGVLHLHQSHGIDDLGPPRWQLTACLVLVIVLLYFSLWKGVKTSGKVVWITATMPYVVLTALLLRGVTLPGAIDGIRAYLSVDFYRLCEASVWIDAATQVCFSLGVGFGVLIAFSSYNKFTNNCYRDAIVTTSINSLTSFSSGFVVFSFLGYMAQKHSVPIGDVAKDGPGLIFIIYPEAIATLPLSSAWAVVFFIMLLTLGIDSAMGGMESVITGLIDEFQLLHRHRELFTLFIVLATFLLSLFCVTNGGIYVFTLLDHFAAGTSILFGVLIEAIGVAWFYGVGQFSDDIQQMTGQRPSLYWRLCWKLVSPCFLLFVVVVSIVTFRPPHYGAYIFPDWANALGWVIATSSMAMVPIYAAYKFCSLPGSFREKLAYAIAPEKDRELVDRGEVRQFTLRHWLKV

[9] = Clearance in rat at 1 mg/kg, iv; assay type: ADME, organism-based; set-up: dose 1 mg/kg, route intravenous; details: in vivo; outline: as §2

Histamine H3 receptor (Rattus norvegicus, UniProt Q9QYN8), sequence (Q9QYN8 whole entry): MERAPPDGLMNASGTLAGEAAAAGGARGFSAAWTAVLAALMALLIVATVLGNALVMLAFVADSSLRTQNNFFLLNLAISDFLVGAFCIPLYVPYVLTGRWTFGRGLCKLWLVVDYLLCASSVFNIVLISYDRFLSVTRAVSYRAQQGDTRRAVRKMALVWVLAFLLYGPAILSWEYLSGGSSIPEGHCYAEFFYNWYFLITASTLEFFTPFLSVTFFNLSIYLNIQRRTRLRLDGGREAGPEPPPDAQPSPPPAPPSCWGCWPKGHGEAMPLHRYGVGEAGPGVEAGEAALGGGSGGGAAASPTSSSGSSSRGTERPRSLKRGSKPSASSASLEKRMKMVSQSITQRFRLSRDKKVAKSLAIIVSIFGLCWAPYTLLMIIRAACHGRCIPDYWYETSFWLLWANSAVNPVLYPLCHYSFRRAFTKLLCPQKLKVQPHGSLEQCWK

| Compound | Ki (Histamine H3 receptor [1]) [nM] | Ki (Histamine H3 receptor [2]) [nM] | further results |
| --- | --- | --- | --- |
| O=c1ccc(-c2ccc(OC3CCN(C4CCC4)CC3)cc2)nn1-c1ccccn1 | 15 | 9.8 | – |
| C[C@@H]1CC(=O)NN=C1c1ccc(OC2CCN(C3CCC3)CC2)cc1 | 9.6 | – | – |
| O=C1CCC(c2ccc(OC3CCN(C4CCC4)CC3)cc2)=NN1 | 6.7 | 3.7 | – |
| Cn1nc(-c2ccc(OC3CCN(C4CCCC4)CC3)nc2)ccc1=O | 12 | 5.9 | – |
| Cn1nc(-c2ccc(OC3CCN(C4CCC4)CC3)nc2)ccc1=O | 8.6 | 1.8 | – |
| CC1(C)CC(c2ccc(OC3CCN(C4CCC4)CC3)nc2)=NNC1=O | 28 | 12 | – |
| Cn1nc(-c2ccc(OC3CCN(C4CCCC4)CC3)cc2)ccc1=O | – | 2.7 | – |
| C[C@H]1CC(=O)NN=C1c1ccc(OC2CCN(C3CCC3)CC2)cc1 | 13 | – | Kp at 6 h [3]: 5.3; Vd [4]: 7.6 L/kg; Cmax [5]: 0.253 µg/mL; half-life [6]: 4.4 h; bioavailability [7]: 56%; inhibition [8]: 13%; clearance [9]: 1.38 L/h/kg |
| CC(C)n1nc(-c2ccc(OC3CCN(C4CCC4)CC3)nc2)ccc1=O | 9.4 | 6.5 | – |
| CC(C)N1CCC(Oc2ccc(-c3ccc(=O)[nH]n3)cn2)CC1 | 101 | 15 | – |
| Cn1nc(-c2ccc(OC3CCNCC3)cc2)ccc1=O | > 1000 | 695 | – |
